Tests used:
[1] = test system: Lichtheimia corymbifera; experiment: Antifungal activity against Absidia corymbifera 272 after 24 hrs by microdilution broth method; assay type: functional; conditions: Lichtheimia corymbifera, 272, 24 h
In short: (§1)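 CLSI M27-A3 broth microdilution in RPMI 1640 with glutamine, buffered to pH 7.0 with MOPS; DMSO diluent. Yeast inoculum 5 × 10^3 ± 0.2 CFU/mL. Moulds grown on Sabouraud agar 3–10 days before spore harvest, final inoculum 0.5-5 × 10^4 CFU/mL, checked in a Bürker chamber. Incubated dark, humid, 35 °C, read at 24 and 48 h visually and at 540 nm. MIC taken as ≥80% (yeasts) or ≥50% (filamentous) growth reduction versus control.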

[2] = test system: Nakaseomyces glabratus; experiment: Antifungal activity against Candida glabrata 20/I after 24 hrs by microdilution broth method; assay type: functional; in short: as §1
[3] = test system: Trichosporon asahii; experiment: Antifungal activity against Trichosporon asahii 1188 after 24 hrs by microdilution broth method; assay type: functional; conditions: Trichosporon asahii, 1188, 24 h; in short: as §1
[4] = test system: Mycobacterium kansasii; experiment: Antimycobacterial activity against Mycobacterium kansasii 6509/96 after 7 days; assay type: functional; conditions: 6509/96, 168 h
In short: (§2)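 Šula's semisynthetic medium micromethod at 37 °C, read after 7, 14 and 21 days. The 1.0 McFarland suspension was diluted 10^-4. MIC determined. 6509/96 is a clinical isolate.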

[5] = test system: Staphylococcus aureus; experiment: Antibacterial activity against methicillin-resistant Staphylococcus aureus H 5996/08 after 48 hrs by microdilution broth method; assay type: functional; conditions: H 5996/08, 48 h
[6] = test system: Mycobacterium kansasii; experiment: Antimycobacterial activity against Mycobacterium kansasii 235/80 after 14 days; assay type: functional; conditions: 235/80, 336 h; in short: as §2
[7] = test system: Mycobacterium tuberculosis; experiment: Antimycobacterial activity against Mycobacterium tuberculosis H37Rv 331/88 after 21 days; assay type: functional; conditions: H37Rv 331/88, 504 h
[8] = test system: Candida albicans; experiment: Antifungal activity against Candida albicans ATCC 44859 after 24 hrs by microdilution broth method; assay type: functional; conditions: ATCC 44859, 24 h; in short: as §1
[9] = test system: Trichophyton mentagrophytes; experiment: Antifungal activity against Trichophyton mentagrophytes 445 after 48 hrs by microdilution broth method; assay type: functional; conditions: Trichophyton mentagrophytes, 445, 48 h
[10] = test system: Mycobacterium avium; experiment: Antimycobacterial activity against Mycobacterium avium 330/80 after 21 days; assay type: functional; conditions: 330/80, 504 h
[11] = test system: Mycobacterium kansasii; experiment: Antimycobacterial activity against Mycobacterium kansasii 235/80 after 7 days; assay type: functional; conditions: 235/80, 168 h; in short: as §2
[12] = test system: Mycobacterium kansasii; experiment: Antimycobacterial activity against Mycobacterium kansasii 235/80 after 21 days; assay type: functional; conditions: 235/80, 504 h; in short: as §2
[13] = test system: Mycobacterium kansasii; experiment: Antimycobacterial activity against Mycobacterium kansasii 6509/96 after 21 days; assay type: functional; conditions: 6509/96, 504 h; in short: as §2
[14] = test system: Klebsiella pneumoniae; experiment: Antibacterial activity against ESBL-positive Klebsiella pneumoniae J 14368/08 after 48 hrs by microdilution broth method; assay type: functional; conditions: J 14368/08, 48 h
In short: (§3)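 Mueller-Hinton broth microdilution (modified M07-A07), pH 7.4 (±0.2). Compounds dissolved in DMSO, tested at final 500 to 0.49 µmol/L. Inoculum in sterile water matched to 0.5 McFarland. Incubated in the dark, humid atmosphere, 35 °C, read at 24 and 48 h visually and at 540 nm. MIC taken as ≥95% growth reduction (IC95) versus control.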

[15] = test system: Enterococcus sp.; experiment: Antibacterial activity against Enterococcus sp. J 14365/08 after 48 hrs by microdilution broth method; assay type: functional; conditions: J 14365/08, 48 h; in short: as §3
[16] = test system: Pichia kudriavzevii; experiment: Antifungal activity against Candida krusei E28 after 48 hrs by microdilution broth method; assay type: functional; conditions: E28, 48 h; in short: as §1
[17] = test system: Mycobacterium tuberculosis; experiment: Antimycobacterial activity against Mycobacterium tuberculosis H37Rv 331/88 after 14 days; assay type: functional; conditions: H37Rv 331/88, 336 h
[18] = test system: Escherichia coli; experiment: Antibacterial activity against Escherichia coli CCM4517 after 24 hrs by microdilution broth method; assay type: functional; conditions: CCM4517, 24 h; in short: as §3
[19] = test system: Klebsiella pneumoniae; experiment: Antibacterial activity against ESBL-positive Klebsiella pneumoniae J 14368/08 after 24 hrs by microdilution broth method; assay type: functional; conditions: J 14368/08, 24 h; in short: as §3
[20] = test system: Lichtheimia corymbifera; experiment: Antifungal activity against Absidia corymbifera 272 after 48 hrs by microdilution broth method; assay type: functional; conditions: Lichtheimia corymbifera, 272, 48 h; in short: as §1
[21] = test system: Staphylococcus aureus; experiment: Antibacterial activity against methicillin-resistant Staphylococcus aureus H 5996/08 after 24 hrs by microdilution broth method; assay type: functional; conditions: H 5996/08, 24 h
[22] = test system: Mycobacterium kansasii; experiment: Antimycobacterial activity against Mycobacterium kansasii 6509/96 after 14 days; assay type: functional; conditions: 6509/96, 336 h; in short: as §2
[23] = test system: Candida albicans; experiment: Antifungal activity against Candida albicans ATCC 44859 after 48 hrs by microdilution broth method; assay type: functional; conditions: ATCC 44859, 48 h; in short: as §1
[24] = test system: Aspergillus fumigatus; experiment: Antifungal activity against Aspergillus fumigatus 231 after 24 hrs by microdilution broth method; assay type: functional; conditions: Aspergillus fumigatus, 231, 24 h; in short: as §1
[25] = test system: Staphylococcus aureus; experiment: Antibacterial activity against Staphylococcus aureus CCM 4516/08 after 24 hrs by microdilution broth method; assay type: functional; conditions: CCM 4516/08, 24 h
[26] = test system: Candida tropicalis; experiment: Antifungal activity against Candida tropicalis 156 after 24 hrs by microdilution broth method; assay type: functional; conditions: Candida tropicalis, 156, 24 h; in short: as §1
[27] = test system: Candida tropicalis; experiment: Antifungal activity against Candida tropicalis 156 after 48 hrs by microdilution broth method; assay type: functional; conditions: Candida tropicalis, 156, 48 h; in short: as §1
[28] = test system: Pseudomonas aeruginosa; experiment: Antibacterial activity against Pseudomonas aeruginosa CCM 1961 after 24 hrs by microdilution broth method; assay type: functional; conditions: CCM 1961, 24 h; in short: as §3
[29] = test system: Klebsiella pneumoniae; experiment: Antibacterial activity against Klebsiella pneumoniae D 11750/08 after 48 hrs by microdilution broth method; assay type: functional; conditions: D 11750/08, 48 h; in short: as §3
[30] = test system: Trichosporon asahii; experiment: Antifungal activity against Trichosporon asahii 1188 after 48 hrs by microdilution broth method; assay type: functional; conditions: Trichosporon asahii, 1188, 48 h; in short: as §1
[31] = test system: Klebsiella pneumoniae; experiment: Antibacterial activity against Klebsiella pneumoniae D 11750/08 after 24 hrs by microdilution broth method; assay type: functional; conditions: D 11750/08, 24 h; in short: as §3
[32] = test system: Staphylococcus epidermidis; experiment: Antibacterial activity against Staphylococcus epidermidis H 6966/08 after 48 hrs by microdilution broth method; assay type: functional; conditions: H 6966/08, 48 h; in short: as §3
[33] = test system: Staphylococcus epidermidis; experiment: Antibacterial activity against Staphylococcus epidermidis H 6966/08 after 24 hrs by microdilution broth method; assay type: functional; conditions: H 6966/08, 24 h; in short: as §3
[34] = test system: Trichophyton mentagrophytes; experiment: Antifungal activity against Trichophyton mentagrophytes 445 after 24 hrs by microdilution broth method; assay type: functional; conditions: Trichophyton mentagrophytes, 445, 24 h
[35] = test system: Staphylococcus aureus; experiment: Antibacterial activity against Staphylococcus aureus CCM 4516/08 after 48 hrs by microdilution broth method; assay type: functional; conditions: CCM 4516/08, 48 h
[36] = test system: Enterococcus sp.; experiment: Antibacterial activity against Enterococcus sp. J 14365/08 after 24 hrs by microdilution broth method; assay type: functional; conditions: J 14365/08, 24 h; in short: as §3
[37] = test system: Escherichia coli; experiment: Antibacterial activity against Escherichia coli CCM4517 after 48 hrs by microdilution broth method; assay type: functional; conditions: CCM4517, 48 h; in short: as §3
[38] = test system: Pseudomonas aeruginosa; experiment: Antibacterial activity against Pseudomonas aeruginosa CCM 1961 after 48 hrs by microdilution broth method; assay type: functional; conditions: CCM 1961, 48 h; in short: as §3
[39] = test system: Nakaseomyces glabratus; experiment: Antifungal activity against Candida glabrata 20/I after 48 hrs by microdilution broth method; assay type: functional; in short: as §1
[40] = test system: Aspergillus fumigatus; experiment: Antifungal activity against Aspergillus fumigatus 231 after 48 hrs by microdilution broth method; assay type: functional; conditions: Aspergillus fumigatus, 231, 48 h; in short: as §1
[41] = test system: Pichia kudriavzevii; experiment: Antifungal activity against Candida krusei E28 after 24 hrs by microdilution broth method; assay type: functional; conditions: E28, 24 h; in short: as §1
[42] = test system: Mycobacterium avium; experiment: Antimycobacterial activity against Mycobacterium avium 330/80 after 14 days; assay type: functional; conditions: 330/80, 336 h
[43] = test system: HepG2; experiment: Cytotoxicity against human HepG2 cells after 24 hrs […]; assay type: cell-based; conditions: HepG2, 24 h
[44] = Selectivity index, ratio of CI50 for human HepG2 cells to MIC100 for Mycobacterium tuberculosis H37Rv 331/88

O=C(Nc1cc(C(F)(F)F)cc(C(F)(F)F)c1)c1cc([N+](=O)[O-])ccc1O
7.81 µM: MIC [5] | MIC [21]
16 µM: MIC [4] | MIC [7] | MIC [11] | MIC [17]
32 µM: MIC [6] | MIC [10] | MIC [12] | MIC [13] | MIC [22] | MIC [42]
> 500 µM: MIC [1] | MIC [2] | MIC [3] | MIC [8] | MIC [9] | MIC [14] | MIC [16] | MIC [18] | MIC [19] | MIC [20] | MIC [23] | MIC [24] | MIC [26] | MIC [27] | MIC [28] | MIC [29] | MIC [30] | MIC [31] | MIC [34] | MIC [37] | MIC [38] | MIC [39] | MIC [40] | MIC [41]
500 µM: MIC [15] | MIC [36]
0.869: Selectivity Index [44]
15.6 µM: MIC [32] | MIC [33]
13.9 µM: IC50 [43]
3.9 µM: MIC [25] | MIC [35]

O=C(Nc1ccc(C(F)(F)F)cc1)c1cc([N+](=O)[O-])ccc1O
32 µM: MIC [12] | MIC [13] | MIC [22]
8 µM: MIC [7] | MIC [11] | MIC [17]
15.6 µM: MIC [32] | MIC [33]
3.5 µM: IC50 [43]
31.2 µM: MIC [5] | MIC [21] | MIC [25] | MIC [35]
> 500 µM: MIC [2] | MIC [8] | MIC [14] | MIC [15] | MIC [16] | MIC [18] | MIC [19] | MIC [23] | MIC [26] | MIC [27] | MIC [28] | MIC [29] | MIC [31] | MIC [36] | MIC [37] | MIC [38] | MIC [39] | MIC [41]
0.438: Selectivity Index [44]
16 µM: MIC [4] | MIC [6]
62.5 µM: MIC [10] | MIC [42]
500 µM: MIC [1] | MIC [3] | MIC [9] | MIC [20] | MIC [24] | MIC [30] | MIC [34] | MIC [40]
